{
  "source": "ChEMBL document CHEMBL1154089",
  "about": "“Novel N-(3-carboxyl-9-benzyl-beta-carboline-1-yl)ethylamino acids: synthesis, anti-tumor evaluation, intercalating determination, 3D QSAR analysis and docking investigation” (Eur J Med Chem, 2009)",
  "key": {"[1]": {"experiment": "Cytotoxicity against human MES-SA cells after 48 hrs by MTT assay", "format": "functional, cell-based", "how_it_was_run": "(§1)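 Cells grown in DMEM or RPMI-1640 with 10% FBS plus penicillin/streptomycin. Seeded at 5 × 10^4 cells/ml and given 4 h at 37 °C in 5% CO2 before the medium was replaced with compound (0.1–400 µM, DMSO vehicle; vehicle control 1% DMSO). After 48 h, MTT added (final 0.5 mg/ml) for 4 h. Formazan dissolved in DMSO and read at 570 nm. IC50 is the concentration giving 50% growth inhibition.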"}, "CCRF S-180 [2]": {"system": "CCRF S-180", "experiment": "Antitumor activity against mouse S180 cells xenografted in ICR mouse assessed as inhibition of tumor growth at 0.0089 umol/kg, ip administered 24 hrs after tumor implantation once daily for 7 consecutive days measured after 24 hrs last post dose", "format": "functional", "conditions": "CCRF S-180, ip", "how_it_was_run": "(§2)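 S180 solid tumors in male ICR mice (10–12 weeks), 1 × 10^7 cells s.c. at the right armpit. Mice randomized at 24 h, n = 12 per group, and dosed i.p. daily in 0.2 ml 0.9% saline for 7 days. Tumors weighed 24 h after the final dose. Inhibition (%) = [(A − B)/A] × 100, where A is the mean tumor weight of saline controls and B is the mean of the treated group.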"}, "CCRF S-180 [3]": {"system": "CCRF S-180", "experiment": "Antitumor activity against mouse S180 cells xenografted in ICR mouse assessed as decrease in tumor weight at 0.0089 umol/kg, ip administered 24 hrs after tumor implantation once daily for 7 consecutive days measured after 24 hrs last post dose", "format": "functional", "how_it_was_run": "(§3)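 Male ICR mice, 10–12 weeks old. Solid tumors from 1 × 10^7 viable S180 ascites cells in 0.2 ml 0.9% saline, injected s.c. at the right armpit. Random allocation at 24 h, 12 per group. Dosed i.p. daily in 0.2 ml 0.9% saline for 7 days. Saline-only negative control; cytarabine 89 µmol/kg positive control. Tumors excised and weighed 24 h after the last dose. ANOVA used for statistics.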"}, "[4]": {"experiment": "Cytotoxicity against human H1299 cells after 48 hrs by MTT assay", "format": "functional, cell-based", "conditions": "NCI-H1299, 48 h", "how_it_was_run": "as §1"}, "HL-60": {"system": "HL-60", "experiment": "Cytotoxicity against human HL60 cells after 48 hrs by MTT assay", "format": "functional, cell-based", "conditions": "HL-60, 48 h", "how_it_was_run": "as §1"}, "CCRF S-180 [5]": {"system": "CCRF S-180", "experiment": "Antitumor activity against mouse S180 cells xenografted in ICR mouse assessed as inhibition of tumor growth at 89 umol/kg, ip administered 24 hrs after tumor implantation once daily for 7 consecutive days measured after 24 hrs last post dose", "format": "functional", "conditions": "CCRF S-180, ip", "how_it_was_run": "as §2"}, "Mus musculus [6]": {"system": "Mus musculus", "experiment": "Toxicity in ICR mouse assessed as death at > 500 mg/kg, ip after 7 days", "format": "organism-based", "design": "dose 500 mg/kg, route intraperitoneal", "conditions": "in vivo, 168 h", "how_it_was_run": "(§4)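 Mice fasted overnight with free access to water, then given a single i.p. injection of 150, 300 or 500 mg/kg in 0.2 ml of 0.9% saline. Groups of 12 (six male, six female). Animals were watched continuously for up to 7 days for abnormal behaviour (tremor, twitch, jumping, tetanus, supination) or death. They were sacrificed on day 7, and heart, liver and kidneys were checked macroscopically. LD50 was estimated graphically.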"}, "CCRF S-180 [7]": {"system": "CCRF S-180", "experiment": "Antitumor activity against mouse S180 cells xenografted in ICR mouse assessed as inhibition of tumor growth at 0.89 umol/kg, ip administered 24 hrs after tumor implantation once daily for 7 consecutive days measured after 24 hrs last post dose", "format": "functional", "conditions": "CCRF S-180, ip", "how_it_was_run": "as §2"}, "Mus musculus [8]": {"system": "Mus musculus", "experiment": "Toxicity in ICR mouse assessed as tetanus at > 500 mg/kg, ip after 7 days", "format": "organism-based", "design": "dose 500 mg/kg, route intraperitoneal", "conditions": "in vivo, 168 h", "how_it_was_run": "as §4"}, "HepG2": {"system": "HepG2", "experiment": "Cytotoxicity against human HepG2 cells after 48 hrs by MTT assay", "format": "functional, cell-based", "conditions": "HepG2, 48 h", "how_it_was_run": "as §1"}, "CCRF S-180 [9]": {"system": "CCRF S-180", "experiment": "Antitumor activity against mouse S180 cells xenografted in ICR mouse assessed as decrease in tumor weight at 0.89 umol/kg, ip administered 24 hrs after tumor implantation once daily for 7 consecutive days measured after 24 hrs last post dose", "format": "functional", "how_it_was_run": "as §3"}, "Mus musculus [10]": {"system": "Mus musculus", "experiment": "Toxicity in mouse S180 cells xenografted in ICR mouse assessed as increase in body weight at 89 umol/kg, ip administered 24 hrs after tumor implantation once daily for 7 consecutive days measured after 24 hrs last post dose", "format": "organism-based, CCRF S-180", "conditions": "in vivo", "how_it_was_run": "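S180-bearing male ICR mice, n = 12 per group, given 89 µmol/kg i.p. daily in 0.2 ml 0.9% saline for 7 days, starting 24 h after s.c. implantation. Animals weighed daily. Result expressed as body-weight increase from the start of treatment, in g, mean ± SD.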"}, "HeLa": {"system": "HeLa", "experiment": "Cytotoxicity against human HeLa cells after 48 hrs by MTT assay", "format": "functional, cell-based", "how_it_was_run": "as §1"}, "Mus musculus [11]": {"system": "Mus musculus", "experiment": "Toxicity in ICR mouse assessed as heart necropsy at > 500 mg/kg, ip after 7 days", "format": "organism-based", "design": "dose 500 mg/kg, route intraperitoneal", "conditions": "in vivo, 168 h", "how_it_was_run": "as §4"}, "CCRF S-180 [12]": {"system": "CCRF S-180", "experiment": "Antitumor activity against mouse S180 cells xenografted in ICR mouse assessed as decrease in tumor weight at 89 umol/kg, ip administered 24 hrs after tumor implantation once daily for 7 consecutive days measured after 24 hrs last post dose", "format": "functional", "how_it_was_run": "as §3"}, "Mus musculus [13]": {"system": "Mus musculus", "experiment": "Toxicity in ICR mouse assessed as kidneys necropsy at > 500 mg/kg, ip after 7 days", "format": "organism-based, Kidney", "design": "dose 500 mg/kg, route intraperitoneal", "conditions": "in vivo, 168 h", "how_it_was_run": "as §4"}, "Mus musculus [14]": {"system": "Mus musculus", "experiment": "Toxicity in ICR mouse assessed as supination at > 500 mg/kg, ip after 7 days", "format": "organism-based", "design": "dose 500 mg/kg, route intraperitoneal", "conditions": "in vivo, 168 h", "how_it_was_run": "as §4"}, "Mus musculus [15]": {"system": "Mus musculus", "experiment": "Toxicity in ICR mouse assessed as jumping at > 500 mg/kg, ip after 7 days", "format": "organism-based", "design": "dose 500 mg/kg, route intraperitoneal", "conditions": "in vivo, 168 h", "how_it_was_run": "as §4"}, "Mus musculus [16]": {"system": "Mus musculus", "experiment": "Toxicity in ICR mouse assessed as tremor at > 500 mg/kg, ip after 7 days", "format": "organism-based", "design": "dose 500 mg/kg, route intraperitoneal", "conditions": "in vivo, 168 h", "how_it_was_run": "as §4"}, "Mus musculus [17]": {"system": "Mus musculus", "experiment": "Toxicity in ICR mouse assessed as twitch at > 500 mg/kg, ip after 7 days", "format": "organism-based", "design": "dose 500 mg/kg, route intraperitoneal", "conditions": "in vivo, 168 h", "how_it_was_run": "as §4"}, "Mus musculus [18]": {"system": "Mus musculus", "experiment": "Toxicity in ICR mouse assessed as liver necropsy at > 500 mg/kg, ip after 7 days", "format": "organism-based", "design": "dose 500 mg/kg, route intraperitoneal", "conditions": "in vivo, 168 h", "how_it_was_run": "as §4"}, "Mus musculus [19]": {"system": "Mus musculus", "experiment": "Toxicity in mouse S180 cells xenografted in ICR mouse assessed as spleen index at 89 umol/kg, ip administered 24 hrs after tumor implantation once daily for 7 consecutive days measured after 24 hrs last post dose", "format": "organism-based, CCRF S-180", "conditions": "in vivo", "how_it_was_run": "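S180-bearing male ICR mice (n = 12) received 89 µmol/kg i.p. daily in 0.2 ml saline for 7 days. Killed under ether 24 h after the last dose; spleens excised and weighed. Spleen index given as mean ± SD, […] body weight.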"}, "CCRF S-180 [20]": {"system": "CCRF S-180", "experiment": "Antitumor activity against mouse S180 cells xenografted in ICR mouse assessed as inhibition of tumor growth at > 89 umol/kg, ip administered 24 hrs after tumor implantation once daily for 7 consecutive days measured after 24 hrs last post dose", "format": "functional, organism-based"}},
  "note": "Active and inactive are the calls of the source. The rule behind the calls is not given here.",
  "data": [
    {"smiles": "C[C@H](NCCc1nc(C(=O)O)cc2c3ccccc3n(Cc3ccccc3)c12)C(=O)O", "values": [
      {"measurement": "IC50", "setting": "[1]", "value": 120, "unit": "µM"},
      {"measurement": "inhibition in vivo at 0.0089 µmol/kg", "setting": "CCRF S-180 [2]", "value": 1.5, "unit": "%"},
      {"measurement": "Activity", "setting": "CCRF S-180 [3]", "value": 1.64, "unit": "g"},
      {"measurement": "IC50", "setting": "[4]", "value": 81.8, "unit": "µM"},
      {"measurement": "IC50", "setting": "HL-60", "value": 28.1, "unit": "µM"},
      {"measurement": "inhibition in vivo at 89 µmol/kg", "setting": "CCRF S-180 [5]", "value": 55.2, "unit": "%"},
      {"measurement": "Activity", "setting": "Mus musculus [6]", "value": "Non-toxic"},
      {"measurement": "inhibition in vivo at 0.89 µmol/kg", "setting": "CCRF S-180 [7]", "value": 25.6, "unit": "%"},
      {"measurement": "Activity", "setting": "Mus musculus [8]", "value": "Non-toxic"},
      {"measurement": "IC50", "setting": "HepG2", "value": 242, "unit": "µM"},
      {"measurement": "Activity", "setting": "CCRF S-180 [9]", "value": 1.22, "unit": "g"},
      {"measurement": "Activity", "setting": "Mus musculus [10]", "value": 12.92, "unit": "g"},
      {"measurement": "IC50", "setting": "HeLa", "value": 122, "unit": "µM"},
      {"measurement": "Activity", "setting": "Mus musculus [11]", "value": "Non-toxic"},
      {"measurement": "Activity", "setting": "CCRF S-180 [12]", "value": 0.74, "unit": "g"},
      {"measurement": "Activity", "setting": "Mus musculus [13]", "value": "Non-toxic"},
      {"measurement": "Activity", "setting": "Mus musculus [14]", "value": "Non-toxic"},
      {"measurement": "Activity", "setting": "Mus musculus [15]", "value": "Non-toxic"},
      {"measurement": "Activity", "setting": "Mus musculus [16]", "value": "Non-toxic"},
      {"measurement": "Activity", "setting": "Mus musculus [17]", "value": "Non-toxic"},
      {"measurement": "Activity", "setting": "Mus musculus [18]", "value": "Non-toxic"},
      {"measurement": "Activity", "setting": "Mus musculus [19]", "value": 13.3, "unit": "mg/g"},
      {"measurement": "Activity", "setting": "CCRF S-180 [20]", "value": "Active"}
    ]}
  ]
}
